In ChEMBL document CHEMBL1124521, “Effect of structural modifications in the C7-C11 region of the retinoid skeleton on biological activity in a series of aromatic retinoids” (1989):

Tests used:
[1] = Inhibitory dose against tracheal organ culture reversal of keratinization; type: functional; conditions: Cricetulus griseus, Trachea; read-out: ID50 (the source's name)
How it was run: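 Retinoid-deficient hamster tracheas in organ culture, scored for reversal of keratinization. At least six cultures per retinoid concentration; ID50 by polynomial interpolation.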

Oryctolagus cuniculus [2] = organism: Oryctolagus cuniculus; assay: cross-linked envelope inhibition assay was performed at 10 nM compound concentration; type: functional; design: scale not given: the % may be the effect or the level left
How it was run: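 Rabbit tracheal epithelial cells exposed to 1 × 10⁻⁸ M retinoid from day 6 of culture. Cross-linked envelope formation was determined on day 12, in triplicate.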

Oryctolagus cuniculus [3] = organism: Oryctolagus cuniculus; assay: Percentage inhibition of cholesterol-3-sulfate activity in rabbit at 0.1 nM.; type: functional
How it was run: (§1)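 Rabbit tracheal epithelial cells in supplemented Ham's F12, given retinoid (0.1 or 10 nM) in Me₂SO from day 5 for 5 days. Cells were labeled 22 h with 25 μCi/mL Na₂³⁵SO₄, trypsinized, and extracted with CHCl₃/MeOH. Inhibition of ³⁵SO₄ incorporation into cholesterol 3-sulfate was measured relative to control.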

Oryctolagus cuniculus [4] = organism: Oryctolagus cuniculus; assay: Percentage inhibition of Transglutaminase activity in rabbit at 0.1 nM.; design: scale not given: the % may be the effect or the level left
How it was run: (§2)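 Rabbit tracheal epithelial cells on fibronectin/BSA/vitrogen-coated dishes in supplemented Ham's F12, treated with retinoid in Me₂SO from day 5 for 5 days. Cells were sonicated in PBS with 10 mM dithiothreitol, and transglutaminase activity was measured as [³H]putrescine incorporation into casein, in triplicate.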

Oryctolagus cuniculus [5] = organism: Oryctolagus cuniculus; assay: Percentage inhibition of Transglutaminase activity in rabbit at 10 nM.; how it was run: as §2
[6] = molecular target: Cellular retinoic acid-binding protein 1 (Gallus gallus) (UniProt P40220); assay: Concentration of compound required to inhibit binding of 2.5 uM [3H]all-trans-retinoic acid by 50% in chick
How it was run: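 Chick embryo skin CRABP (12–13-day), with albumin removed on Affi-Gel Blue. Eluates (1 mg protein/0.4 mL) were incubated with saturable [³H]-all-trans-retinoic acid ± 1-, 5-, 10- or 25-fold molar excess of unlabeled retinoid. Free ligand was removed with dextran-coated charcoal, followed by filtration and counting of bound radioactivity. Nonspecific binding was defined with 25-fold excess of retinoic acid. ID50 from semilog plots.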

[7] = molecular target: Ornithine decarboxylase (Mus musculus) (UniProt P00860); assay: Inhibitory effect of compound on the induction of ornithine decarboxylase in CD-1 mouse.
Oryctolagus cuniculus [8] = organism: Oryctolagus cuniculus; assay: Percentage inhibition of cholesterol-3-sulfate activity rabbit at 10 nM.; type: functional; design: scale not given: the % may be the effect or the level left; how it was run: as §1
F9 [9] = assay: Ability to displace [3H]all-trans-retinoic acid from F9 embryonal carcinoma cells, was assessed in a F9 laminin release assay; type: functional; conditions: Mus musculus, F9, 96 h; read-out: ED50 (the source's name)
F9 [10] = assay: Ability to displace 3 uM retinoid and [3H]all-trans-retinoic acid in F9 embryonal carcinoma cells using F9 Plasminogen Activator releasing assay; type: functional; conditions: Mus musculus, F9, 4 days; read-out: ED50 (the source's name)
[11] = (§3) Inhibition of binding of [3H]all-trans-retinoic acid to cellular retinoic acid binding protein at 3 uM compound concentration, in rat; design: scale not given: the % may be the effect or the level left
How it was run: (§4)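 CRABP partially purified from rat testis. Competition of 3 μM retinoid with [³H]-all-trans-retinoic acid, bound ligand separated by Sephadex G-25 gel filtration on 2-mL columns. Triplicate measurements.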

[12] = as §3; type: functional; design: scale not given: the % may be the effect or the level left; how it was run: as §4
[13] = molecular target: Cellular retinoic acid-binding protein 1 (Gallus gallus) (UniProt P40220)

Chain of Ornithine decarboxylase (Mus musculus) (P00860 whole entry, looked up): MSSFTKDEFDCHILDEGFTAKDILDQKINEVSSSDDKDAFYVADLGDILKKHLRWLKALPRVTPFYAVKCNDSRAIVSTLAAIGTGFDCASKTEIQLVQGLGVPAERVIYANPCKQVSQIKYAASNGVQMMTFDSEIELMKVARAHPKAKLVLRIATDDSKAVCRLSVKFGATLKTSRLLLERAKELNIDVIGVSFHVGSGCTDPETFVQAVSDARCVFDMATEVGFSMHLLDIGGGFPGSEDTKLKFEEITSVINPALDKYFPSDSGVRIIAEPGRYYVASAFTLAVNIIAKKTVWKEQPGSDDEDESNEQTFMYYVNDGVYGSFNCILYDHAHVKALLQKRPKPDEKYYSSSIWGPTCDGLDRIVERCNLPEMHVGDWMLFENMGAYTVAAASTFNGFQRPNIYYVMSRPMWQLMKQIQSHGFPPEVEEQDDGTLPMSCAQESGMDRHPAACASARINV
Chain of Cellular retinoic acid-binding protein 1 (Gallus gallus) (P40220 whole entry): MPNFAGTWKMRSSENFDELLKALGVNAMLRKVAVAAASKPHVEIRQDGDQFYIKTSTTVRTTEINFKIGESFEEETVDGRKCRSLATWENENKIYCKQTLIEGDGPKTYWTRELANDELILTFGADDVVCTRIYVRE

SMILES: Cc1c(-c2ccc3c(c2)C(C)(C)CCC3(C)C)ccc2cc(C(=O)O)ccc12
- IC50 [1]: 0.08 nM
- Control (Oryctolagus cuniculus [2]): 5%
- Cholesterol sulfate synthesis (% of control) (Oryctolagus cuniculus [3]): 187%
- Control (Oryctolagus cuniculus [4]): 114%
- Transglutaminase activity (% of control) (Oryctolagus cuniculus [5]): 47%
- ID50 [6]: 15000 nM
- ID50 [7]: 66 nM
- Control (Oryctolagus cuniculus [8]): 14%
- EC50 (F9 [9]): > 5000 nM
- EC50 (F9 [10]): 3 nM

SMILES: Cc1cc2c(cc1-c1ccc3cc(C(=O)O)ccc3c1)C(C)(C)CCC2(C)C
- IC50 [1]: 0.02 nM
- Control (Oryctolagus cuniculus [2]): <1%
- Cholesterol sulfate synthesis (% of control) (Oryctolagus cuniculus [3]): 12%
- Control (Oryctolagus cuniculus [4]): 37%
- Transglutaminase activity (% of control) (Oryctolagus cuniculus [5]): 11%
- ID50 [6]: 4800 nM
- ID50 [7]: 0.4 nM
- Control (Oryctolagus cuniculus [8]): 2%
- EC50 (F9 [9]): > 100 nM
- EC50 (F9 [10]): 0.5 nM

SMILES: C/C(=C\c1ccc(C(=O)O)cc1)c1ccc2c(c1)C(C)(C)CCC2(C)C
- IC50 [1]: 0.002 nM
- Control (Oryctolagus cuniculus [2]): <1%
- Control [11]: 100%
- Cholesterol sulfate synthesis (% of control) (Oryctolagus cuniculus [3]): 6%
- Transglutaminase activity (% of control) (Oryctolagus cuniculus [5]): 1%
- ID50 [6]: 800 nM
- ID50 [7]: 0.03 nM
- Control (Oryctolagus cuniculus [8]): 1%
- EC50 (F9 [9]): 1.5 nM
- EC50 (F9 [10]): 0.08 nM

SMILES: CC1(C)CCC(C)(C)c2cc(-c3ccc4cc(C(=O)O)ccc4c3)ccc21
- IC50 [1]: 0.003 nM
- Control (Oryctolagus cuniculus [2]): <1%
- Control [11]: 91%
- Cholesterol sulfate synthesis (% of control) (Oryctolagus cuniculus [3]): 15%
- Transglutaminase activity (% of control) (Oryctolagus cuniculus [5]): 9%
- ID50 [6]: 1600 nM
- ID50 [7]: 2.2 nM
- Control (Oryctolagus cuniculus [8]): 2%
- EC50 (F9 [9]): 31 nM
- EC50 (F9 [10]): 1 nM

SMILES: C/C(=C(/C)c1ccc2c(c1)C(C)(C)CCC2(C)C)c1ccc(C(=O)O)cc1
- IC50 [1]: > 10 nM
- Control (Oryctolagus cuniculus [2]): 100%
- Cholesterol sulfate synthesis (% of control) (Oryctolagus cuniculus [3]): 73%
- Transglutaminase activity (% of control) (Oryctolagus cuniculus [5]): 68%
- ID50 [6]: 1000 nM
- ID50 [7]: 142 nM
- Control (Oryctolagus cuniculus [8]): 33%
- EC50 (F9 [9]): > 100 nM
- EC50 (F9 [10]): > 10 nM

SMILES: CC1(C)CCC(C)(C)c2cc3cc(-c4ccc(C(=O)O)cc4)ccc3cc21
- IC50 [1]: 0.01 nM
- Control (Oryctolagus cuniculus [2]): <1%
- Cholesterol sulfate synthesis (% of control) (Oryctolagus cuniculus [3]): 13%
- Control (Oryctolagus cuniculus [4]): 12%
- Transglutaminase activity (% of control) (Oryctolagus cuniculus [5]): 14%
- ID50 [6]: 800 nM
- ID50 [7]: 0.07 nM
- Control (Oryctolagus cuniculus [8]): 2%
- EC50 (F9 [9]): 0.2 nM
- EC50 (F9 [10]): 0.3 nM

SMILES: CC1(C)CCC(C)(C)c2cc(C3C[C@H]3c3ccc(C(=O)O)cc3)ccc21 (stereo not given in full)
- IC50 [1]: > 0.1 nM
- Control (Oryctolagus cuniculus [2]): <1%
- Cholesterol sulfate synthesis (% of control) (Oryctolagus cuniculus [3]): 73%
- Control (Oryctolagus cuniculus [4]): 130%
- Transglutaminase activity (% of control) (Oryctolagus cuniculus [5]): 23%
- ID50 [6]: 4800 nM
- ID50 [7]: 3.2 nM
- Control (Oryctolagus cuniculus [8]): 2%
- EC50 (F9 [9]): 90 nM
- EC50 (F9 [10]): 2 nM

SMILES: C/C(=C\c1ccc2c(c1)C(C)(C)CCC2(C)C)c1ccc(C(=O)O)cc1
- IC50 [1]: 0.007 nM
- Control (Oryctolagus cuniculus [2]): 0%
- Control [11]: 27%
- Cholesterol sulfate synthesis (% of control) (Oryctolagus cuniculus [3]): 2%
- Control (Oryctolagus cuniculus [4]): 10%
- Transglutaminase activity (% of control) (Oryctolagus cuniculus [5]): 5%
- ID50 [6]: 1000 nM
- ID50 [7]: 0.03 nM
- Control (Oryctolagus cuniculus [8]): 1%
- EC50 (F9 [9]): 1.5 nM
- EC50 (F9 [10]): 0.7 nM

SMILES: CC1=C(/C=C/C(C)=C/C=C/C(C)=C/C(=O)O)C(C)(C)CCC1 [TRETINOIN]
- IC50 [1]: 0.01 nM
- Control [12]: 91%
- Control (Oryctolagus cuniculus [2]): <1%
- Cholesterol sulfate synthesis (% of control) (Oryctolagus cuniculus [3]): 100%
- ID50 [13]: 1000 nM
- Transglutaminase activity (% of control) (Oryctolagus cuniculus [5]): 15%
- ID50 [7]: 0.04 nM
- Control (Oryctolagus cuniculus [8]): 5%
- EC50 (F9 [9]): 1.5 nM
- EC50 (F9 [10]): 0.1 nM
